Calls of active or inactive are those of the source. No cut-off for these calls is given here. Where only a bound is given, the exact number is not on record here.

The nature of data set [1]: Cytotoxicity against PMA-treated human U937 cells assessed as cell viability at 25 uM by MTT assay relative to control. Format: cell-based, U-937. As to conditions: read-out: Activity. Summed up:
(§1)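 After 17–20 h stimulation with 100 U/mL IFN-γ plus 2 µg/mL LPS (±compound, DMSO final 0.1%) at 37 °C, 5% CO₂, supernatant removed; MTT (5 mg/mL stock, 20 µL) added, 4 h at 37 °C; formazan dissolved in DMSO, absorbance at 570 nm. U937 were PMA-differentiated (200 nM, 24 h), then serum-free overnight; RAW264.7 grown in DMEM/10% FBS.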

Data set [2] can be described thus: Cytotoxicity against mouse RAW264.7 cells assessed as cell viability at 25 uM by MTT assay relative to control. Format: cell-based. The conditions noted are these: read-out: Activity. The method, boiled down:
as §1

Data set [3] concerns RAW264.7. Description: Inhibition of LPS/IFN-gamma-induced PGE2 production in mouse RAW264.7 cells at 25 uM after 17 to 20 hrs by enzyme immunoassay relative to control. Format: functional. Summed up:
(§2)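 Cells (5 × 10⁵/well) attached 24 h, then stimulated with recombinant IFN-γ 100 U/mL and LPS 2 µg/mL with or without compound (DMSO vehicle, 0.1% final), 17–20 h at 37 °C, 5% CO₂. U937 were first differentiated with 200 nM PMA for 24 h, then serum-free overnight. Supernatant PGE₂ quantified against standard curves; dose-response 0.78–50 µM, means ± SD of three samples.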

Data set [4] concerns RAW264.7. As to the kind of experiment: Inhibition of LPS/IFN-gamma-induced nitric oxide production in mouse RAW264.7 cells at 25 uM relative to control. Type of data set: functional.
The subject of data set [5] is U-937. As to the kind of experiment: Inhibition of LPS/IFN-gamma-induced PGE2 production in PMA-treated human U937 cells at 25 uM after 17 to 20 hrs by enzyme immunoassay relative to control. Format: functional. The method, boiled down: as §2
Data set [6] concerns U-937. As to the kind of experiment: Inhibition of LPS/IFN-gamma-induced PGE2 production in PMA-treated human U937 cells after 17 to 20 hrs by enzyme immunoassay. Type of data set: functional, cell-based. Summed up: as §2
Data set [7] addresses T1, Prostaglandin G/H synthase 1 (Ovis aries) (UniProt P05979).
T1 sequence (whole entry): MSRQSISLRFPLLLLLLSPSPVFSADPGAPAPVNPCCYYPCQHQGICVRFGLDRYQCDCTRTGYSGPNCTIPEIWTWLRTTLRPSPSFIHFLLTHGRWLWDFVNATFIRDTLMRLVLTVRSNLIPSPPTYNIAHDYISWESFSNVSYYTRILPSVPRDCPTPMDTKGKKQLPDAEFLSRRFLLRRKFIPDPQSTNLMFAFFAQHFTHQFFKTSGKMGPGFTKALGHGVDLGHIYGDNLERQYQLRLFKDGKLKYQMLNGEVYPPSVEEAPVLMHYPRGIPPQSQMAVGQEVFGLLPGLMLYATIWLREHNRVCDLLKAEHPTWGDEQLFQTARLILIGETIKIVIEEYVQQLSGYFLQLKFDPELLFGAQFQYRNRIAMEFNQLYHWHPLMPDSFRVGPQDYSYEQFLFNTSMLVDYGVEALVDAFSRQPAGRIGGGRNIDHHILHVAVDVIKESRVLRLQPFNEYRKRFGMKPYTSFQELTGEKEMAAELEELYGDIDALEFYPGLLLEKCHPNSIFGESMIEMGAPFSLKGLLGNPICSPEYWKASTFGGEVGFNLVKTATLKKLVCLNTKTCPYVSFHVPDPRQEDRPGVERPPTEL
As to the kind of experiment: Inhibition of ovine COX1 at 25 uM by ELISA relative to control. Summed up: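 COX-1 (ovine) inhibition measured with a commercial ovine/human COX inhibitor screening ELISA kit per manufacturer's protocol; prostaglandin concentrations read on a microplate reader and calculated from standard curves.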

In data set [8] the test system is RAW264.7. As to the kind of experiment: Inhibition of LPS/IFN-gamma-induced PGE2 production in mouse RAW264.7 cells after 17 to 20 hrs by enzyme immunoassay. Type of data set: functional, cell-based. Summed up: as §2
Data set [9] in a line: Cytotoxicity against PMA-treated human U937 cells assessed as cell viability at 5 uM by MTT assay relative to control.
The nature of data set [10]: Cytotoxicity against mouse RAW264.7 cells assessed as cell viability at 5 uM by MTT assay relative to control.
Data set [11] concerns U-937. As to the kind of experiment: Inhibition of LPS/IFN-gamma-induced PGE2 production in PMA-treated human U937 cells at 5 uM after 17 to 20 hrs by enzyme immunoassay relative to control. The conditions noted are these: U-937, read-out: INH.
In data set [12] the test system is RAW264.7. As to the kind of experiment: Inhibition of LPS/IFN-gamma-induced PGE2 production in mouse RAW264.7 cells at 5 uM after 17 to 20 hrs by enzyme immunoassay relative to control. As to conditions: RAW264.7, read-out: INH.
The nature of data set [13]: Inhibition of COX in CD1 mouse epidermal cytosolic fractions using [14C]arachidonic acid as substrate assessed as PGE2, PGF2alpha, and PGD2 formation by TLC/liquid scintillation spectrometry method.
Data set [14] in a line: Inhibition of COX in CD1 mouse epidermal microsomes using [14C]arachidonic acid as substrate assessed as PGE2, PGF2alpha, and PGD2 formation by TLC/liquid scintillation spectrometry method. Further details: species or system Skin epidermis.

For `CCN(CC)c1ccc(/C=C2\CCC/C(=C\c3ccc(O)c(OC)c3)C2=O)cc1`, the figures for the viability at 25 µM in data set [1] and in [2] were 100% and under 50%, respectively. The inhibition at 25 µM in the data set with RAW264.7 [3] is 95%; with RAW264.7 [4] it was 100%; in the data set with U-937 [5], 85%.

In the case of `COc1ccc(/C=C2\CCC/C(=C\c3ccc(O)c(OC)c3)C2=O)cc1`, the viability at 25 µM is 100% in data set [1] and under 50% in data set [2]. The IC50 in the data set on U-937 [6] came out at 0.95 µM; in the data set on RAW264.7 [8], 0.78 µM. Also, the inhibition entry in data set [7] is “inactive”. Moreover, the inhibition at 25 µM came out at 96% in the data set with RAW264.7 [3], 100% in the data set with RAW264.7 [4] and 86% in the data set on U-937 [5].

Consider `Cc1ccc(/C=C2\CCC/C(=C\c3ccc(C)o3)C2=O)cc1`, for which the viability at 25 µM was determined as 98% in data set [1] and 83% in data set [2]. The results for the IC50 with U-937 [6] and in the data set on RAW264.7 [8] were 1.65 µM and 4.86 µM, respectively. Besides, in the data set on U-937 [6], the inhibition entry was “Dose-dependent effect”. Also, the inhibition entry in data set [7] was “inactive”. In addition, the inhibition at 25 µM was found to be 92% in the data set on RAW264.7 [3], 99% in the data set on RAW264.7 [4] and 84% in the data set on U-937 [5].

For `COC(=O)[C@@H](N)CCCNC(=N)N[N+](=O)[O-]` [L-NAME], the inhibition at 25 µM in the data set on RAW264.7 [4] was 53%.

For the compound `COc1cc(/C=C2\CCC/C(=C\c3ccc(C)cc3)C2=O)ccc1O`, the results for the viability at 25 µM in data set [1] and in [2] were 100% and under 50%, respectively. Besides, the inhibition at 25 µM was determined as 95% with RAW264.7 [3], 100% with RAW264.7 [4] and 85% in the data set with U-937 [5].

Take `O=C1/C(=C/c2ccc(-c3ccc(F)cc3)cc2)CCC/C1=C\c1ccc(Cl)c(Cl)c1`: the viability at 25 µM in data set [1] is 94%; in data set [2], 100%. The inhibition at 25 µM in the data set on RAW264.7 [3] came to 59%; in the data set with U-937 [5], 76%. Also, the inhibition result in the data set on RAW264.7 [4] is “inactive”.

Take `CS(=O)(=O)Nc1ccc([N+](=O)[O-])cc1Oc1ccccc1` [NIMESULIDE]: the IC50 in the data set with U-937 [6] and with RAW264.7 [8] was under 0.078 µM in each case. The viability at 5 µM in [9] and in data set [10] was 100% throughout. Moreover, the results for the inhibition at 5 µM with U-937 [11] and with RAW264.7 [12] were 89% and 66%, respectively.

Turning to `Cc1ccc(/C=C2\CCC/C(=C\c3cccc4ccccc34)C2=O)cc1`, the viability at 25 µM in data set [1] stood at 94%; in data set [2] it was 100%. Further, the inhibition at 25 µM in the data set on RAW264.7 [3] was 74%; in the data set on U-937 [5], 66%. For the same compound, in the data set with RAW264.7 [4], the inhibition result is “inactive”.

For the compound `CCN(CC)c1ccc(/C=C2\CCC/C(=C\c3ccc(-c4ccc(F)cc4)cc3)C2=O)cc1`, the viability at 25 µM is 100% in [1] and 94% in data set [2]. The figures for the inhibition at 25 µM with RAW264.7 [3] and in the data set with U-937 [5] were 65% and 72%, respectively. Besides, in the data set on RAW264.7 [4], the inhibition result was “inactive”.

Consider `COc1cc(/C=C/C(=O)CC(=O)/C=C/c2ccc(O)c(OC)c2)ccc1O` [CURCUMIN], for which the viability at 25 µM is 95% in data set [1] and 90% in data set [2]. The IC50 is 1.88 µM in the data set on U-937 [6], 5 µM in [13], 52 µM in [14] and 16 µM with RAW264.7 [8]. Further, the inhibition result in [7] is “inactive”. Further, the inhibition at 25 µM in the data set with RAW264.7 [3] is 78%; in the data set on RAW264.7 [4], 85%; in the data set with U-937 [5] it was 94%.

Regarding `COc1cc(/C=C2\CCC/C(=C\c3ccc(Br)cc3)C2=O)ccc1O`, the figures for the viability at 25 µM in data set [1] and in data set [2] were 100% and under 50%, respectively. For the same compound, the inhibition at 25 µM in the data set on RAW264.7 [3] was determined as 96%; in the data set with RAW264.7 [4], 100%; with U-937 [5] it was 87%.

With `O=C1/C(=C/c2ccc(Br)cc2)CCC/C1=C\c1ccc(-c2ccc(F)cc2)cc1`, the viability at 25 µM was 98% in data set [1] and 92% in data set [2]. Also, the inhibition at 25 µM with RAW264.7 [3] came out at 53%; in the data set with U-937 [5], 66%. In the data set on RAW264.7 [4], the inhibition result was “inactive”.

Turning to `COc1cccc(/C=C2\CCC/C(=C\c3ccc(C)cc3)C2=O)c1OC`, the viability at 25 µM in [1] and in data set [2] was 100% throughout. Moreover, the values for the IC50 in the data set with U-937 [6] and with RAW264.7 [8] were 3.44 µM and 12 µM, respectively. The inhibition entry with U-937 [6] is “Dose-dependent effect”. In addition, the inhibition result in [7] is “inactive”. Further, the results for the inhibition at 25 µM with RAW264.7 [3], in the data set with RAW264.7 [4] and with U-937 [5] were 83%, 95% and 83%, respectively.

In the case of `COc1cccc(/C=C2\CCC/C(=C\c3ccc(-c4ccc(F)cc4)cc3)C2=O)c1OC`, the viability at 25 µM was found to be 98% in data set [1] and 90% in data set [2]. The inhibition at 25 µM amounted to 51% in the data set on RAW264.7 [3] and 68% with U-937 [5]. Also, the inhibition entry in the data set on RAW264.7 [4] was “inactive”.

For `COc1cccc(/C=C2\CCC/C(=C\c3ccc(Cl)c(Cl)c3)C2=O)c1OC`, the viability at 25 µM in data set [1] is 100%; in data set [2] it was 77%. The values for the inhibition at 25 µM with RAW264.7 [3], with RAW264.7 [4] and with U-937 [5] were 73%, 90% and 58%, respectively.

With `Cc1ccc(/C=C2\CCC/C(=C\c3ccc(Cl)c(Cl)c3)C2=O)cc1`, the values for the viability at 25 µM in data set [1] and in data set [2] were 100% and 95%, respectively. The inhibition at 25 µM in the data set on RAW264.7 [3] stood at 64%; in the data set on RAW264.7 [4], 71%; with U-937 [5], 68%.

For the compound `COc1cc(/C=C2\CCC/C(=C\c3ccc(O)cc3)C2=O)ccc1O`, the viability at 25 µM in data set [1] was 100%; in data set [2], under 50%. In addition, the IC50 amounted to 0.92 µM in the data set with U-937 [6] and 1.9 µM in the data set on RAW264.7 [8]. The inhibition entry in data set [7] was “inactive”. For the same compound, the inhibition at 25 µM with RAW264.7 [3] was found to be 96%; with RAW264.7 [4], 100%; in the data set with U-937 [5], 88%.
